# Measured values taken from ChEMBL document CHEMBL4368930, “Synthesis and anti-HSV activity of tricyclic penciclovir and hydroxybutylguanine derivatives” (Bioorg Med Chem, 2019).
# Columns and labels:
# Human alphaherpesvirus 1 [1] = experiment: Antiviral activity against herpes simplex virus 1 KOS infected in HEL cells assessed as reduction in virus-induced cytopathogenicity by microscopic analysis; format: functional, organism-based; conditions: Human alphaherpesvirus 1, strain KOS
# Human alphaherpesvirus 2 = experiment: Antiviral activity against herpes simplex virus 2 G infected in HEL cells assessed as reduction in virus-induced cytopathogenicity by microscopic analysis; format: functional, organism-based; conditions: Human alphaherpesvirus 2, G
# Procedure, shortened: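 Confluent cell monolayers were inoculated with 100 CCID50 of virus or 20 PFU. After a 1–2 h adsorption, residual virus was removed and cultures were incubated with the test compounds at 200, 40, 8, 1.6 and 0.32 μM. Cytopathicity was scored once it was complete in untreated infected controls.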
# Human alphaherpesvirus 1 [2] = experiment: Antiviral activity against thymidine kinase deficient and aciclovir resistant herpes simplex virus 1 KOS infected in HEL cells assessed as reduction in virus-induced cytopathogenicity by microscopic analysis; format: functional, organism-based; conditions: Human alphaherpesvirus 1, strain KOS
# [3] = Cytotoxicity against HEL cells assessed as effect on cell morphology at 0.32 to 200 uM by microscopic analysis; format: cell-based; conditions: human
# TERT-RPE1 = experiment: Cytostatic activity against human hTERT-RPE1 cells; format: ADME, cell-based; conditions: RPE-1
# Procedure, shortened: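 Cell proliferation was measured against the number of cells in untreated controls.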
# CAPAN-1 = experiment: Cytostatic activity against human Capan1 cells; format: ADME, cell-based
# [4] = Cytostatic activity against human HAP1 cells; format: ADME, cell-based
# NCI-H460 = experiment: Cytostatic activity against human NCI-H460 cells; format: ADME, cell-based
# [5] = Cytostatic activity against human DND41 cells; format: ADME, cell-based
# HL-60 = experiment: Cytostatic activity against human HL60 cells; format: ADME, cell-based
# K562 = experiment: Cytostatic activity against human K562 cells; format: ADME, cell-based
# Z-138 = experiment: Cytostatic activity against human Z138 cells; format: ADME, cell-based
# Human alphaherpesvirus 3 [6] = experiment: Antiviral activity against Varicella-zoster virus Oka harboring thymidine kinase infected in HEL cells assessed as reduction in virus plaque formation; format: functional, organism-based; conditions: Human alphaherpesvirus 3, Oka
# Human alphaherpesvirus 3 [7] = experiment: Antiviral activity against thymidine kinase deficient Varicella-zoster virus 07-1 infected in HEL cells assessed as reduction in virus plaque formation; format: functional, organism-based; conditions: Human alphaherpesvirus 3, 07-1, HEL
# Human betaherpesvirus 5 [8] = experiment: Antiviral activity against Human cytomegalovirus AD169 assessed as reduction in virus-induced cytopathogenicity by microscopic analysis; format: functional, organism-based; conditions: Human betaherpesvirus 5, strain AD169
# Human betaherpesvirus 5 [9] = experiment: Antiviral activity against Human cytomegalovirus Davis assessed as reduction in virus-induced cytopathogenicity by microscopic analysis; format: functional, organism-based; conditions: Human betaherpesvirus 5, Davis
Compound,EC50 (Human alphaherpesvirus 1 [1]) [µM],EC50 (Human alphaherpesvirus 2) [µM],EC50 (Human alphaherpesvirus 1 [2]) [µM],MCC at up to 200 µM [3] [µM],IC50 (TERT-RPE1) [µM],IC50 (CAPAN-1) [µM],IC50 [4] [µM],IC50 (NCI-H460) [µM],IC50 [5] [µM],IC50 (HL-60) [µM],IC50 (K562) [µM],IC50 (Z-138) [µM],EC50 (Human alphaherpesvirus 3 [6]) [µM],EC50 (Human alphaherpesvirus 3 [7]) [µM],EC50 (Human betaherpesvirus 5 [8]) [µM],EC50 (Human betaherpesvirus 5 [9]) [µM]
O=c1c2ncn(CCCCO)c2nc2[nH]c(-c3ccc(Cl)cc3)cn12,> 100,> 100,> 100,> 100,> 100,64.4,> 100,> 100,> 100,> 100,> 100,> 100,–,–,–,–
O=c1c2ncn(CCCCO)c2nc2[nH]c(-c3ccccc3)cn12,> 100,> 100,> 100,> 100,> 100,69.1,> 100,> 100,> 100,> 100,> 100,> 100,–,–,–,–
Cc1ccc(-c2cn3c(=O)c4ncn(CCCCO)c4nc3[nH]2)cc1,> 100,> 100,> 100,> 100,> 100,78.9,> 100,> 100,> 100,> 100,> 100,> 100,–,–,–,–
O=c1c2ncn(CCC(CO)CO)c2nc2[nH]c(-c3ccc(O)cc3)cn12,7.6,2.3,> 100,> 100,> 100,> 100,> 100,> 100,> 100,> 100,> 100,> 100,9.6,≥ 74.5,> 100,> 100
O=c1c2ncn(CCCCO)c2nc2[nH]c(-c3cccs3)cn12,> 100,> 100,> 100,> 100,> 100,> 100,> 100,> 100,> 100,> 100,> 100,> 100,–,–,–,–
O=c1c2ncn(CCC(CO)CO)c2nc2[nH]c(-c3ccc(Cl)cc3)cn12,> 100,> 100,> 100,> 100,> 100,84.8,> 100,> 100,> 100,> 100,> 100,> 100,> 100,> 100,> 100,> 100
O=c1c2ncn(CCC(CO)CO)c2nc2[nH]c(-c3ccc(F)cc3)cn12,8.9,28,12,> 100,> 100,82.8,> 100,> 100,> 100,> 100,> 100,> 100,> 100,> 100,> 100,> 100
O=c1c2ncn(CCCCO)c2nc2[nH]c(-c3ccc(F)cc3)cn12,> 100,> 100,> 100,> 100,> 100,56.1,> 100,55.5,> 100,> 100,> 100,> 100,–,–,–,–
COc1ccc(-c2cn3c(=O)c4ncn(CCCCO)c4nc3[nH]2)cc1,> 100,> 100,> 100,> 100,> 100,98.9,> 100,> 100,> 100,> 100,> 100,> 100,–,–,–,–
O=c1c2ncn(CCC(CO)CO)c2nc2[nH]c(-c3ccccc3)cn12,> 100,> 100,> 100,> 100,78.6,58.3,> 100,> 100,> 100,> 100,> 100,> 100,> 100,> 100,> 100,> 100
COc1ccc(-c2cn3c(=O)c4ncn(CCC(CO)CO)c4nc3[nH]2)cc1,1.5,0.8,0.8,> 100,> 100,> 100,> 100,> 100,> 100,> 100,> 100,> 100,66.9,100,> 100,> 100
O=c1c2ncn(CCC(CO)CO)c2nc2[nH]c(-c3ccc4c(c3)OCO4)cn12,44.7,40.9,> 100,≥ 100,> 100,78.8,> 100,> 100,> 100,> 100,> 100,> 100,> 20,> 100,> 100,> 100
O=c1c2ncn(CCC(CO)CO)c2nc2[nH]c(-c3ccc(C(F)(F)F)cc3)cn12,20,31.7,> 100,≥ 100,51.5,17.2,37.8,12.5,56.5,55.3,> 100,76.1,49.5,100,63.1,76.5
O=c1c2ncn(CCCCO)c2nc2[nH]c(-c3ccc4c(c3)OCO4)cn12,> 100,> 100,> 100,> 100,> 100,92.8,> 100,> 100,> 100,> 100,> 100,> 100,–,–,–,–
CCOc1ccc(-c2cn3c(=O)c4ncn(CCC(CO)CO)c4nc3[nH]2)cc1,76.5,> 20,> 100,> 100,> 100,> 100,> 100,95.4,> 100,> 100,> 100,> 100,> 100,> 100,> 100,> 100
O=c1c2ncn(CCCCO)c2nc2[nH]c(-c3ccc(C(F)(F)F)cc3)cn12,> 100,> 100,> 100,> 100,> 100,36.1,63.8,52.5,> 100,> 100,> 100,> 100,–,–,–,–
Cc1ccc(-c2cn3c(=O)c4ncn(CCC(CO)CO)c4nc3[nH]2)cc1,> 100,> 100,> 100,> 100,> 100,> 100,> 100,> 100,> 100,> 100,> 100,> 100,63.1,> 100,> 100,> 100
Nc1nc2c(ncn2COCCO)c(=O)[nH]1 [ACYCLOVIR],0.9,0.9,100,> 250,–,–,–,–,–,–,–,–,–,–,–,–
O=c1[nH]c(=O)n([C@H]2C[C@H](O)[C@@H](CO)O2)cc1/C=C/Br [BRIVUDINE],–,> 250,14,> 250,–,–,–,–,–,–,–,–,0.037,7.9,–,–
Nc1ccn(C[C@@H](CO)OCP(=O)(O)O)c(=O)n1 [CIDOFOVIR],–,–,5,> 250,–,–,–,–,–,–,–,–,–,–,0.72,–
CC(=O)O[C@@]12CO[C@@H]1C[C@H](O)[C@@]1(C)C(=O)[C@H](O)C3=C(C)[C@@H](OC(=O)[C@H](O)[C@@H](NC(=O)OC(C)(C)C)c4ccccc4)C[C@@](O)([C@@H](OC(=O)c4ccccc4)[C@H]21)C3(C)C [DOCETAXEL ANHYDROUS],–,–,–,–,25,0.95,1.19,0.89,1.63,0.00194,0.003,0.003,–,–,–,–
COc1cc([C@@H]2c3cc4c(cc3[C@@H](O[C@@H]3O[C@@H]5CO[C@@H](C)O[C@H]5[C@H](O)[C@H]3O)[C@H]3COC(=O)[C@H]23)OCO4)cc(OC)c1O [ETOPOSIDE],–,–,–,–,0.23,0.15,0.04,1.35,0.06,0.03,0.54,1.06,–,–,–,–
Nc1nc2c(ncn2COC(CO)CO)c(=O)[nH]1 [GANCICLOVIR],–,0.4,–,> 250,–,–,–,–,–,–,–,–,–,–,–,–
CN[C@@H]1C[C@H]2O[C@@](C)([C@@H]1OC)n1c3ccccc3c3c4c(c5c6ccccc6n2c5c31)C(=O)NC4 [STAUROSPORINE],–,–,–,–,0.25,–,–,–,–,–,–,–,–,–,–,–
